ChEMBL document CHEMBL1136985, “New pyridinone derivatives as potent HIV-1 nonnucleoside reverse transcriptase inhibitors” (J Med Chem, 2009)

Experiments:
[1] = system: Human immunodeficiency virus 1; assay: Antiviral activity against wild type HIV1 NL4-3 in human TZM-b1 cells assessed as beta-galactosidase activity after 48 hrs; type: functional, organism-based; conditions: Human immunodeficiency virus 1, NL4-3, TZM-b1, 48 h
How it was run: (§1)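 Cells plated at 5000/well, incubated 48 h, then medium replaced with compound (0.00128 to 4 µM). Infection 4 h later with cell-free NL4-3 virus equivalent to 100 ng p24. At 48 h postinfection cells lysed in PBS with 0.1% NP-40 and 5 mM MgCl2. β-Galactosidase read with chlorophenol red β-D-galactopyranoside. EC50 taken from dose-response curves.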

[2] = target: Human immunodeficiency virus type 1 reverse transcriptase (Human immunodeficiency virus 1) (UniProt Q72547); assay: Inhibition of recombinant HIV1 reverse transcriptase assessed as residual activity at 10 uM by […] incorporation assay relative to control
How it was run: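 Recombinant HIV-1 RT, compound at 10 µM final (from DMSO). Incubated 10 min at 37 °C, then collected on DEAE filters and washed. Counted by phosphorimager; activity expressed relative to uninhibited RT.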

[3] = Selectivity index, ratio of CC50 for human TZM-b1 cells to EC50 for HIV1 NL4-3; type: toxicity, cell-based; conditions: read-out: Ratio CC50/EC50
How it was run: (§2)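 Viability by WST-1 absorbance at 570 nm relative to drug-free control. Divided by EC50 from the 48 h β-galactosidase infection assay with NL4-3 in the same cell type.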

[4] = Selectivity index, ratio of CC50 for human HeLaP4 cells to EC50 for HIV1 NL4-3; type: toxicity, cell-based; conditions: read-out: Ratio CC50/EC50; how it was run: as §2
[5] = system: Human immunodeficiency virus 1; assay: Antiviral activity against wild type HIV1 NL4-3 in human HeLaP4 cells assessed as beta-galactosidase activity after 48 hrs; type: functional, organism-based; how it was run: as §1
[6] = system: Human immunodeficiency virus 1; assay: Antiviral activity against HIV1 NL4-3 with L100I mutant in human TZM-b1 cells assessed as beta-galactosidase activity after 48 hrs by single round replication assay; type: functional, organism-based; conditions: Human immunodeficiency virus 1, NL4-3, TZM-b1, 48 h
How it was run: (§3)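 TZM-bl cells (DMEM, 5% heat-inactivated FBS) plated at 5000 cells/well and grown 48 h. Medium replaced with compound at 0.00128–4 µM. After 4 h, cells infected with NL4-3-derived RT-mutant virus equal to 100 ng p24. Virus stocks came from HEK293 cells transfected with sequence-verified mutant clones. At 48 h, cells lysed in PBS/0.1% NP-40/5 mM MgCl2 and β-galactosidase read with CPRG. EC50 taken from dose-response curves.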

[7] = system: Human immunodeficiency virus 1; assay: Antiviral activity against HIV1 NL4-3 with L100I/V108I double mutant in human TZM-b1 cells assessed as beta-galactosidase activity after 48 hrs by single round replication assay; type: functional, organism-based; conditions: Human immunodeficiency virus 1, NL4-3, TZM-b1, 48 h; how it was run: as §3
[8] = system: Human immunodeficiency virus 1; assay: Antiviral activity against HIV1 NL4-3 with V108I mutant in human TZM-b1 cells assessed as beta-galactosidase activity after 48 hrs by single round replication assay; type: functional, organism-based; conditions: Human immunodeficiency virus 1, NL4-3, TZM-b1, 48 h; how it was run: as §3
[9] = system: Human immunodeficiency virus 1; assay: Antiviral activity against HIV1 NL4-3 in human TZM-b1 cells assessed as beta-galactosidase activity after 48 hrs by single round replication assay; conditions: Human immunodeficiency virus 1, NL4-3, TZM-b1, 48 h
[10] = system: Human immunodeficiency virus 1; assay: Antiviral activity against HIV1 NL4-3 with K103N mutant in human TZM-b1 cells assessed as beta-galactosidase activity after 48 hrs by single round replication assay; type: functional, organism-based; conditions: Human immunodeficiency virus 1, NL4-3, TZM-b1, 48 h; how it was run: as §3
[11] = system: Human immunodeficiency virus 1; assay: Antiviral activity against HIV1 NL4-3 with Y181C mutant in human TZM-b1 cells assessed as beta-galactosidase activity after 48 hrs by single round replication assay; type: functional, organism-based; conditions: Human immunodeficiency virus 1, NL4-3, TZM-b1, 48 h; how it was run: as §3
[12] = system: Human immunodeficiency virus 1; assay: Antiviral activity against HIV1 NL4-3 with K103N/L100I double mutant in human TZM-b1 cells assessed as beta-galactosidase activity after 48 hrs by single round replication assay; type: functional, organism-based; conditions: Human immunodeficiency virus 1, NL4-3, TZM-b1, 48 h; how it was run: as §3
[13] = system: Human immunodeficiency virus 1; assay: Antiviral activity against HIV1 NL4-3 with K103N/V108I double mutant in human TZM-b1 cells assessed as beta-galactosidase activity after 48 hrs by single round replication assay; conditions: Human immunodeficiency virus 1, NL4-3, TZM-b1, 48 h
[14] = system: Human immunodeficiency virus 1; assay: Antiviral activity against HIV1 NL4-3 with K103N/Y181C double mutant in human TZM-b1 cells assessed as beta-galactosidase activity after 48 hrs by single round replication assay; conditions: Human immunodeficiency virus 1, NL4-3, TZM-b1, 48 h
[15] = system: Human immunodeficiency virus 1; assay: Antiviral activity against HIV1 NL4-3 with Y181C mutant in human MT4 cells assessed as inhibition of virus-induced cytopathicity after 5 days by multiple round replication assay; type: functional, organism-based; conditions: Human immunodeficiency virus 1, NL4-3, MT4, 120 h
How it was run: (§4)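 MT-4 human T-cells, cultured in RPMI 1640 with 10% heat-inactivated FBS at 37 °C, 5% CO2, infected with HIV-1 NL4-3-derived mutant strains, then exposed to a range of compound concentrations. After 5 days, viability of infected and mock-infected cells read by WST-1 tetrazolium cleavage.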

[16] = system: Human immunodeficiency virus 1; assay: Antiviral activity against HIV1 NL4-3 with K103N mutant in human MT4 cells assessed as inhibition of virus-induced cytopathicity after 5 days by multiple round replication assay; type: functional, organism-based; conditions: Human immunodeficiency virus 1, NL4-3, MT4, 120 h; how it was run: as §4
[17] = system: Human immunodeficiency virus 1; assay: Antiviral activity against HIV1 NL4-3 with double K103N/L100I mutant in human MT4 cells assessed as inhibition of virus-induced cytopathicity after 5 days by multiple round replication assay; type: functional, organism-based; conditions: Human immunodeficiency virus 1, NL4-3, MT4, 120 h; how it was run: as §4
[18] = system: Human immunodeficiency virus 1; assay: Antiviral activity against HIV1 NL4-3 with L100I mutant in human MT4 cells assessed as inhibition of virus-induced cytopathicity after 5 days by multiple round replication assay; type: functional, organism-based; conditions: Human immunodeficiency virus 1, NL4-3, MT4, 120 h; how it was run: as §4
[19] = Human immunodeficiency virus 1, NL4-3, HeLaP4, 48 h

Structure (SMILES): CCOC(=O)c1c(OC2CCCCC2)c(CC)c(C)[nH]c1=O
- EC50 [1]: 230 nM
- Activity [2]: 44.7%
- selectivity ratio [3]: > 435

Structure (SMILES): CCc1c(OC2CC(C)CC(C)C2)cc(=O)[nH]c1C (configuration not stated)
- EC50 [1]: 275 nM
- selectivity ratio [3]: 200

Structure (SMILES): CCOC(=O)c1c(OC2CCCCCC2)c(CC)c(C)[nH]c1=O
- EC50 [1]: 390 nM
- Activity [2]: 34.6%
- selectivity ratio [3]: 205

Structure (SMILES): CCOC(=O)c1c(OC2C(C)CCCC2C)c(CC)c(C)[nH]c1=O (configuration not stated)
- selectivity ratio [4]: 78
- EC50 [5, 19]: 955 nM

Structure (SMILES): Cc1ccnc2c1NC(=O)c1cccnc1N2C1CC1 [NEVIRAPINE]
- EC50 [6]: 252 nM
- EC50 [7]: > 10000 nM
- EC50 [8]: 792 nM
- EC50 [1]: 39 nM
- EC50 [9]: > 10000 nM
- EC50 [10]: 3300 nM
- EC50 [11]: > 10000 nM
- EC50 [12]: > 10000 nM
- EC50 [13]: > 10000 nM

Structure (SMILES): CCc1c(C)[nH]c(=O)c([N+](=O)[O-])c1O[C@@H]1C[C@H](C)C[C@H](C)C1
- EC50 [6]: 9 nM
- EC50 [7]: 8300 nM
- EC50 [8]: 2 nM
- EC50 [1]: < 1 nM
- EC50 [9]: > 10000 nM
- EC50 [10]: 177 nM
- EC50 [11]: 279 nM
- EC50 [12]: > 10000 nM
- selectivity ratio [3]: > 37000
- EC50 [13]: > 10000 nM

Structure (SMILES): CCOC(=O)c1c(OC2CCCCC2Cl)c(CC)c(C)[nH]c1=O (configuration not stated)
- selectivity ratio [4]: < 33
- EC50 [5, 19]: > 3000 nM

Structure (SMILES): CCOC(=O)c1c(OC2CC(C)CC(C)C2)c(CC)c(C)[nH]c1=O (stereo in doubt; 10)
- EC50 ([5]; helap4): 43 nM

Structure (SMILES): CCc1c(C)[nH]c(=O)c(N)c1O[C@@H]1C[C@H](C)C[C@H](C)C1
- selectivity ratio [4]: 83
- EC50 [5, 19]: 1200 nM

Structure (SMILES): CCOC(=O)c1c(OC2CCC(CC)CC2)c(CC)c(C)[nH]c1=O (configuration not stated)
- selectivity ratio [4]: < 14
- EC50 [5, 19]: > 4000 nM

Structure (SMILES): CCc1c(C)[nH]c(=O)c(N(C)C)c1O[C@@H]1C[C@H](C)C[C@H](C)C1
- EC50 [6]: 28 nM
- EC50 [7]: 1600 nM
- EC50 [14]: 245 nM
- EC50 [8]: 6 nM
- EC50 [1]: < 1 nM
- EC50 [9]: > 10000 nM
- EC50 [10]: 14 nM
- EC50 [11]: 177 nM
- EC50 [12]: 2900 nM
- selectivity ratio [3]: > 66000
- EC50 [13]: > 10000 nM

Structure (SMILES): CCOC(=O)c1c(OC2CCCCCCC2)c(CC)c(C)[nH]c1=O
- EC50 [1]: 700 nM
- Activity [2]: 24%
- selectivity ratio [3]: 83

Structure (SMILES): CCOC(=O)c1c(OC2CCCC2)c(CC)c(C)[nH]c1=O
- EC50 [1]: 740 nM
- Activity [2]: 58.6%
- selectivity ratio [3]: > 135

Structure (SMILES): CCOC(=O)c1c(O[C@H]2C[C@H](C)C[C@H](C)C2)c(CC)c(C)[nH]c1=O
- EC50 [5, 19]: 236 nM

Structure (SMILES): CCc1c(C)[nH]c(=O)c(C)c1O[C@@H]1C[C@H](C)C[C@H](C)C1
- EC50 [6]: 203 nM
- EC50 [7]: 833 nM
- EC50 [14]: 1200 nM
- EC50 [8]: 121 nM
- EC50 [1]: 2 nM
- EC50 [9]: > 10000 nM
- EC50 [10]: 142 nM
- EC50 [11]: 893 nM
- EC50 [12]: 1400 nM
- selectivity ratio [3]: 40000
- EC50 [13]: 5100 nM

Structure (SMILES): CCOC(=O)c1c(OC2CCCC(C)C2)c(CC)c(C)[nH]c1=O (configuration not stated)
- selectivity ratio [4]: 192
- EC50 [5, 19]: 520 nM

Structure (SMILES): CCc1c(C)[nH]c(=O)c(C(=O)O)c1OC1CCCCC1
- EC50 [5, 19]: > 10000 nM

Structure (SMILES): CCOC(=O)c1c(OC2CC(C)CC(C)C2)c(CC)c(C)[nH]c1=O (stereo in doubt; 10B)
- EC50 [5, 19]: 85 nM

Structure (SMILES): CCc1c(C)[nH]c(=O)c(Br)c1O[C@@H]1C[C@H](C)C[C@H](C)C1
- EC50 [7]: 38 nM
- EC50 [14]: 523 nM
- EC50 [8]: 1 nM
- EC50 [1]: < 1 nM
- EC50 [9]: 6300 nM
- EC50 [10]: 9 nM
- EC50 [11]: 138 nM
- EC50 [12]: 68 nM
- selectivity ratio [3]: > 28000
- EC50 [13]: 780 nM

Structure (SMILES): CCc1c(C)[nH]c(=O)c(CN=[N+]=[N-])c1O[C@@H]1C[C@H](C)C[C@H](C)C1
- EC50 [6]: 34 nM
- EC50 [7]: 107 nM
- EC50 [14]: 689 nM
- EC50 [8]: 11 nM
- EC50 [1]: < 1 nM
- EC50 [9]: > 10000 nM
- EC50 [10]: 74 nM
- EC50 [11]: 206 nM
- EC50 [12]: 828 nM
- selectivity ratio [3]: > 54000
- EC50 [13]: 4400 nM

Structure (SMILES): CCOC(=O)c1c(OC2CCCC(C)C2C)c(CC)c(C)[nH]c1=O (configuration not stated)
- selectivity ratio [4]: 2620
- EC50 [5, 19]: 13 nM

Structure (SMILES): O=C1Nc2ccc(Cl)cc2[C@@](C#CC2CC2)(C(F)(F)F)O1 [EFAVIRENZ]
- EC50 [15]: 4 nM
- EC50 [6]: 17 nM
- EC50 [7]: 14 nM
- EC50 [14]: 525 nM
- EC50 [16]: 320 nM
- EC50 [1]: < 1 nM
- EC50 [9]: 235 nM
- EC50 [17]: > 10000 nM
- EC50 [10]: 31 nM
- EC50 [12]: 3700 nM
- EC50 [18]: 167 nM
- EC50 [13]: 34 nM

Structure (SMILES): CCc1c(C)[nH]c(=O)c(CO)c1O[C@@H]1C[C@H](C)C[C@H](C)C1
- EC50 [1]: 121 nM
- selectivity ratio [3]: > 826

Structure (SMILES): CCOC(=O)c1c(OC2CC(C)(C)CC(C)(C)C2)c(CC)c(C)[nH]c1=O
- selectivity ratio [4]: 112
- EC50 [5, 19]: 258 nM

Structure (SMILES): CCc1c(C)[nH]c(=O)c(C(C)(C)O)c1O[C@@H]1C[C@H](C)C[C@H](C)C1
- EC50 [1]: < 1 nM
- selectivity ratio [3]: > 100000

Structure (SMILES): CCOC(=O)c1c(S[C@@H]2C[C@H](C)C[C@H](C)C2)c(CC)c(C)[nH]c1=O
- EC50 [1]: 116 nM
- selectivity ratio [3]: 862
